Read-outs that look alike come from different tables or passages of the source.
Key:
RhoGDIα [1] = target: T1, RhoGDIα (Homo sapiens, UniProt P52565); test: Photo-affinity labeling of RhoGDIα with azialcohols, LC-MSMS; type: binding
T1 sequence (P52565 1-204): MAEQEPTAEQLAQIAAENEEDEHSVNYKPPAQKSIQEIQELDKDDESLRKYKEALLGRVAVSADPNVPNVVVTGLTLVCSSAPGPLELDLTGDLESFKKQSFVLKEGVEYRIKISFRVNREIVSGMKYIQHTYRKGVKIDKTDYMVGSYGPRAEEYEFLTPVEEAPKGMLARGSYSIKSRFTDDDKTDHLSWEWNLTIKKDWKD

RhoGDIα [2] = target: T1, RhoGDIα; type: binding
Outline: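 For n-alkanols, halothane was equilibrated first, then alkanol titrated from stocks while emission at 330 nm was tracked; buffer-only additions controlled for halothane evaporation. For AGGC (0–300 µM), 30 min preincubation ±1 mM halothane in gas-tight syringes, then dilution into cuvette. Recovery […] fitted by Hill-type equation (EC50, Fmax, h).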

RhoGDIα [3] = target: T1, RhoGDIα; type: binding; remark: listed apart in the source
Outline: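 RhoGDIα at 500 nM in 2.8 mL Buffer B (pH 7.5 Tris) in screw-top sealed cuvette with minimal headspace; halothane 0–800 µM; 60 min at room temperature. Steady-state tryptophan emission spectra, excitation 295 nm. Quenching taken as FQ/F0, averaging >10 points at the emission maximum. Fitted to Eq. 1 for Kd, h and maximal quenching.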

RhoGDIα–Cdc42 complex = target: T2, RhoGDIα–Cdc42 complex (Homo sapiens, UniProt P52565); type: biochemical; details: for effect on association of Cdc42 with membranes (Req,Cdc42) / Cdc42–RhoGDIα Dissociation h: with EDTA and GMPPNP; for Cdc42–RhoGDIα Dissociation h: fit to Eq. 6
T2 sequence (P52565 1-204): T1 sequence (P52565 1-204)
Outline: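 SPR on L1 chip at 25°C. Running buffer 10 mM HEPES pH 7.4, 150 mM NaCl. Surface cleaned with 10 mM CHAPS; POPC/POPS (4:1) 100 nm LUV captured at 5 µL/min for 15 min; conditioned with 10 mM glycine pH 1.5 and 10 mM NaOH. RhoGDIα–Cdc42 complex typically 0.5 µM in Buffer A with 50 µM GMPPNP and n-alkanol. 14.3 mM EDTA initiated exchange and dissociation. Req from first-order fits versus complex concentration.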

Cdc42 = Cdc42 (Homo sapiens, UniProt P60953); details: 50 mM (results not shown)
Cdc42, sequence (P60953 whole entry): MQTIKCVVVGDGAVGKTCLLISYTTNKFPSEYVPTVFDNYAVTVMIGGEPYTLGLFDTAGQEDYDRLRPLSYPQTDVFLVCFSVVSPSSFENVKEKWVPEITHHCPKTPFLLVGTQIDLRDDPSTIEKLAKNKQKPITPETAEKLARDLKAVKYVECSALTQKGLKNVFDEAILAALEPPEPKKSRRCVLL

[4] = read-out: Halothane Binding EC50, 0.2 mM halothane, RhoGDIα 500 nM, fit to Eq. 2
[5] = read-out: Halothane Binding KI, 0.2 mM halothane, calculated using Eq. 3

`CC1(CCO)N=N1` [3-azibutanol] was tested, and the “Lowest 3-azialcohol concentration where photoincorporation was detected” value (RhoGDIα [1]; AGGC +) was 100 µM and the “Residue photolabeled / photolabeled peptide” value (RhoGDIα [1]; AGGC –) was “Photolabeled peptide not detected”.
For `CCCCCC1(CCO)N=N1` [3-azioctanol], the “Lowest 3-azialcohol concentration where photoincorporation was detected” value (RhoGDIα [1]; AGGC +) was 10 µM, the “Lowest 3-azialcohol concentration where photoincorporation was detected” value (RhoGDIα [1]; AGGC –) was 10 µM and the “photolabeling of E193” value (RhoGDIα [1]; at levels up to 1 mM) was “not photolabeled”.
`CC(=O)N[C@@H](CSC/C=C(\C)CC/C=C(\C)CC/C=C(\C)CCC=C(C)C)C(=O)O` [AGGC, N-acetyl geranylgeranyl cysteine] was tested, and the “effect on RhoGDIα tryptophan fluorescence in the absence of halothane” value (RhoGDIα [2]; control without halothane (results not shown)) was “unaffected” and the Ki (RhoGDIα [2]; read-out: KI for the displacement of halothane, from EC50 by Eq. 3) was 0.01 mM.
In the case of `FC(F)(F)C(Cl)Br` (stereo not shown) [halothane, 2-bromo-2-chloro-1,1,1-trifluoroethane], the Kd (RhoGDIα [3]) is reported as 0.147 ± 0.007 mM, the “blue shift in the emission maxima” value (RhoGDIα [3]; dose dependent, halothane 0–800 µM) is reported as ~ 2 nm and the “Hill coefficient h for halothane binding” value (RhoGDIα [3]; fit to Eq. 1) is reported as 0.91±0.2. For the same compound, the “plateau tryptophan fluorescence intensity, of the original signal” value (RhoGDIα [3]; halothane 0–800 µM) was ~ 30%.
With `CCCCCCCO` [n-heptanol] the “effect on halothane-induced tryptophan quenching” value (RhoGDIα [2]; 0.2 mM halothane) was “negligible effects” and the “effect on association of Cdc42 with membranes (Req,Cdc42)” value (RhoGDIα–Cdc42 complex) was “unaffected”.
For `CCCCCCO` [n-hexanol], the “effect on halothane-induced tryptophan quenching” value (RhoGDIα [2]; 0.2 mM halothane) was “did not reach saturation within the concentration range used” and the “effect on association of Cdc42 with membranes (Req,Cdc42)” value (RhoGDIα–Cdc42 complex) was “unaffected”.
In the case of `CCO` [n=2, ethanol], the “Halothane Binding h” value (RhoGDIα [2]; 0.2 mM halothane, fit to Eq. 2) is reported as 1.4 ± 0.4, the EC50 (RhoGDIα [2]; [4]) is reported as 100 ± 58 mM and the Ki (RhoGDIα [2]; [5]) is reported as 42 ± 24 mM. For the same compound, the “Cdc42–RhoGDIα Dissociation h” value (RhoGDIα–Cdc42 complex) was 1.2 ± 0.2.
With `CCCO` [n=3] the “Halothane Binding Fmax” value (RhoGDIα [2]; 0.2 mM halothane, fit to Eq. 2) was 40 ± 9, the “Halothane Binding h” value (RhoGDIα [2]; 0.2 mM halothane, fit to Eq. 2) was 1.2 ± 0.2 and the EC50 (RhoGDIα [2]; [4]) was 48 ± 4.5 mM. The Ki (RhoGDIα [2]; [5]) was 20 ± 2 mM.
With `CCCCO` [n=4, n-butanol] the “Fmax for displacement of halothane” value (RhoGDIα [2]; 0.1 mM halothane) was 0.55 ± 0.06, the “h for displacement of halothane” value (RhoGDIα [2]; 0.1 mM halothane) was 1.0 ± 0.4 and the “Fmax for displacement of halothane” value (RhoGDIα [2]; 0.2 mM halothane) was 0.59 ± 0.04. For the same compound, the “h for displacement of halothane” value (RhoGDIα [2]; 0.2 mM halothane) was 1.1 ± 0.2, the “Halothane Binding Fmax” value (RhoGDIα [2]; 0.2 mM halothane, fit to Eq. 2) was 51 ± 4 and the “Halothane Binding h” value (RhoGDIα [2]; 0.2 mM halothane, fit to Eq. 2) was 1.1 ± 0.1. The “Fmax for displacement of halothane” value (RhoGDIα [2]; 0.5 mM halothane) was 0.59 ± 0.05, the “h for displacement of halothane” value (RhoGDIα [2]; 0.5 mM halothane) was 1.0 ± 0.1 and the “Fmax for displacement of halothane” value (RhoGDIα [2]; 1.0 mM halothane) was 0.65 ± 0.08. The “h for displacement of halothane” value (RhoGDIα [2]; 1.0 mM halothane) was 1.2 ± 0.2, the Hill coefficient h (RhoGDIα [2]; independent of halothane concentration or chain length) was ~ 1 and the EC50 (RhoGDIα [2]; read-out: EC50 for displacement of halothane, 0.1 mM halothane) was 3 ± 1 mM. It also gave an EC50 (RhoGDIα [2]; read-out: EC50 for displacement of halothane, 0.2 mM halothane) of 11 ± 3 mM, an EC50 (RhoGDIα [2]; read-out: EC50 for displacement of halothane, 0.5 mM halothane) of 22 ± 5 mM and an EC50 (RhoGDIα [2]; read-out: EC50 for displacement of halothane, 1.0 mM halothane) of 52 ± 8 mM. The EC50 (RhoGDIα [2]; [4]) was 10 ± 3 mM, the Ki (RhoGDIα [2]; [5]) was 4.2 ± 1.2 mM and the “effect on rate and extent of exchange of MANT-GDP for GDP” value (Cdc42) was “neither the rate nor the extent of exchange of MANT-GDP for GDP were affected”. The “effect on association of Cdc42 with membranes” value (RhoGDIα–Cdc42 complex; in the absence of EDTA and GMPPNP) was “negligible effects” and the “Cdc42–RhoGDIα Dissociation h” value (RhoGDIα–Cdc42 complex) was 1.5 ± 0.3.

From PMC4556268 (Biochemistry, 2008)
